Measurements collected from several papers.
Each line is one published result; the experiments were not run side by side.
Effect on: metabolic stability

Compound | system | setting | measurement | result
CS(=O)(=O)c1ccc(-c2cnc(N)c(-c3ccc(C(F)(F)F)nc3)c2)cc1 | male rat, liver microsomes | 1 µM | microsomal CLint | < 11.6 µL/min/mg
C[C@H](C(=O)NC1Cc2ccccc2C1)c1ccccc1 | rat, liver microsomes | 1 µM | microsomal CLint | > 200 µL/min/mg
c1ccc(-c2nc3n(c2-c2ccncc2)CCC3)nc1 | rat, hepatocytes |  | hepatocyte CLint | 4.8 µL/min/10⁶ cells
CC(=O)c1cccc(OCc2cc(C(=O)N(C)[C@@H](C)c3ccccn3)no2)c1 | rat, liver microsomes |  | scaled CLint | 770 mL/min/kg
Cc1cccnc1C(=O)Nc1ccc(N2C(=O)c3cccc(Cl)c3C2=O)c(Cl)c1 | rat, liver microsomes | 1 µM, pH 7.4 | scaled CLint | 95.9 mL/min/kg
O=c1ccc2ccc(O)cc2o1 | rat, liver S9 | 2 µM, pH 7.4 | scaled CLint | 787 mL/min/kg
COc1ccc(-c2nc3ccc(OC)cn3c2Nc2ccc(F)cc2)nc1 | rat, hepatocytes |  | hepatocyte CLint | 76 µL/min/10⁶ cells
CC(C)N1Cc2cc(C(F)(F)F)ncc2C2=CN=C(NCc3c(F)ccc4c3CCO4)N3C=NC(C1=O)C23 (stereo not drawn) | rat, liver microsomes | 100 µM, 30 min | scaled CLint | 18.9 mL/min/kg
COc1ccc(-c2nc3ccccn3c2N(C)c2ccc(F)cc2)nc1 | rat, hepatocytes |  | hepatocyte CLint | > 300 µL/min/10⁶ cells
CC(F)(F)CN1Cc2cc(C(F)(F)F)ncc2C2=CN=C(NCc3c(F)ccc4c3CCO4)N3C=NC(C1=O)C23 (stereo not drawn) | rat, liver microsomes | 100 µM, 30 min | scaled CLint | 16.6 mL/min/kg
O=c1[nH]c(=S)n(Cc2ccc(Cl)cc2CNCC(F)(F)F)c2cc[nH]c12 | rat, hepatocytes |  | hepatocyte CLint | 30 µL/min/10⁶ cells
CCOc1c(O)cc(Br)c2c1CN1CCc3cc(OCC(F)F)c(O)cc3[C@@H]1C2 | rat, liver S9 | 2 µM, pH 7.4 | scaled CLint | 902 mL/min/kg
COc1ccc(-c2nc3ccc(OC)cn3c2N(C)c2ccc(F)cc2)nc1 | rat, hepatocytes |  | hepatocyte CLint | > 300 µL/min/10⁶ cells
O=C(Nc1ccc(N2C(=O)c3cccc(Cl)c3C2=O)c(Cl)c1)c1ncccc1Cl | rat, liver microsomes | 1 µM, pH 7.4 | scaled CLint | 39.9 mL/min/kg
C[C@H](C(=O)NC1Cc2ccccc2C1)c1ccc(F)cc1 | rat, liver microsomes | 1 µM | microsomal CLint | > 200 µL/min/mg
